According to ChEMBL document CHEMBL1154874, “6-Substituted 2-(N-trifluoroacetylamino)imidazopyridines induce cell cycle arrest and apoptosis in SK-LU-1 human cancer cell line” (Eur J Med Chem, 2010):
Active and inactive are the calls of the source. No cut-off for these calls is given here.

How the values were obtained:
U-251 [1] = assay: Cytotoxicity against human U251 cells assessed as cell growth inhibition at 50 uM after 48 hrs by SRB assay; type: functional; settings: U-251, 48 h, read-out: GI
Outline: (§1)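 Cells in RPMI-1640/10% FBS/2 mM L-glutamine at 37 °C, 5% CO₂, seeded at 5000 cells/well and treated 24 h later for 48 h. Growth read by SRB (TCA fixation, 0.4% SRB, Tris solubilization, OD 515 nm).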

PC-3 = assay: Cytotoxicity against human PC3 cells assessed as cell growth inhibition at 50 uM after 48 hrs by SRB assay; type: functional; settings: PC-3, 48 h, read-out: GI; outline: as §1
K562 [2] = assay: Cytotoxicity against human K562 cells assessed as cell growth inhibition at 50 uM after 48 hrs by SRB assay; type: functional; settings: K562, 48 h, read-out: GI; outline: as §1
HCT-15 [3] = assay: Cytotoxicity against human HCT15 cells assessed as cell growth inhibition at 50 uM after 48 hrs by SRB assay; type: functional; settings: for inhibition of growth at 50 µM: HCT-15, 48 h, read-out: GI; outline: as §1
MCF7 [4] = assay: Cytotoxicity against human MCF7 cells assessed as cell growth inhibition at 50 uM after 48 hrs by SRB assay; type: functional; settings: MCF7, 48 h, read-out: GI; outline: as §1
SK-LU-1 [5] = assay: Cytotoxicity against human SK-LU-1 cells assessed as cell growth inhibition at 50 uM after 48 hrs by SRB assay; type: functional; settings: SK-LU-1, 48 h, read-out: GI; outline: as §1
U-251 [6] = assay: Cytotoxicity against human U251 cells after 48 hrs by SRB assay; type: functional, cell-based; settings: U-251, 48 h
Outline: (§2)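 Compounds dissolved in DMSO. Cells grown in RPMI-1640 with 10% FBS and 2 mM L-glutamine at 37 °C under 5% CO₂. Seeded from 70% confluent flasks at 5000 cells/well, treated 24 h after seeding for 48 h. Fixed in situ with cold 50% TCA for 1 h at 4 °C, stained with 0.4% SRB, dye solubilized in 10 mM unbuffered Tris base, OD read at 515 nm.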

K562 [7] = assay: Cytotoxicity against human K562 cells after 48 hrs by SRB assay; type: functional, cell-based; settings: K562, 48 h; outline: as §2
HCT-15 [8] = assay: Cytotoxicity against human HCT15 cells after 48 hrs by SRB assay; type: functional, cell-based; settings: HCT-15, 48 h; outline: as §2
MCF7 [9] = assay: Cytotoxicity against human MCF7 cells after 48 hrs by SRB assay; type: functional, cell-based; settings: MCF7, 48 h; outline: as §2
SK-LU-1 [10] = assay: Cytotoxicity against human SK-LU-1 cells after 48 hrs by SRB assay; type: functional, cell-based; settings: SK-LU-1, 48 h; outline: as §2
MCF7 [11] = assay: Cell cycle arrest in human MCF7 cells assessed as accumulation at G0/G1 phase at 2 times IC50 concentration after 24 hrs using propidium iodide staining by flow cytometry relative to control; type: functional
Outline: (§3)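 Log-phase cells seeded in RPMI-1640 + 10% FBS at 1×10⁶ per 10 cm dish, attached 24 h at 37 °C, then exposed to compound (DMSO solvent control) for 24 h. Harvested with PBS-EDTA, washed, fixed in ice-cold 70% ethanol at −20 °C for 24–48 h, stained with propidium iodide and analysed by FACScan flow cytometry. Three independent experiments, mean ± SD; P < 0.05 versus DMSO.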

MCF7 [12] = assay: Cell cycle arrest in human MCF7 cells assessed as accumulation at S phase at 2 times IC50 concentration after 24 hrs using propidium iodide staining by flow cytometry relative to control; type: functional; outline: as §3
MCF7 [13] = assay: Cell cycle arrest in human MCF7 cells assessed as accumulation at G2/M phase at 2 times IC50 concentration after 24 hrs using propidium iodide staining by flow cytometry relative to control; type: functional; outline: as §3
SK-LU-1 [14] = assay: Cell cycle arrest in human SK-LU-1 cells assessed as accumulation at G0/G1 phase at 2 times IC50 concentration after 24 hrs using propidium iodide staining by flow cytometry relative to control; type: functional; outline: as §3
SK-LU-1 [15] = assay: Cell cycle arrest in human SK-LU-1 cells assessed as accumulation at S phase at 2 times IC50 concentration after 24 hrs using propidium iodide staining by flow cytometry relative to control; type: functional; outline: as §3
SK-LU-1 [16] = assay: Cell cycle arrest in human SK-LU-1 cells assessed as accumulation at G2/M phase at 2 times IC50 concentration after 24 hrs using propidium iodide staining by flow cytometry relative to control; type: functional; outline: as §3
SK-LU-1 [17] = assay: Induction of apoptosis in human SK-LU-1 cells assessed as early apoptotic cells at 2 times IC50 concentration after 48 hrs using annexin V-propidium iodide staining by flow cytometry; type: functional, cell-based
Outline: (§4)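 SK-LU-1 cells treated 48 h with compounds at 2×IC50 or with DMSO as control. Labelled with FITC-annexin V and propidium iodide in binding buffer and analysed on a FACScan flow cytometer. Annexin V-only cells were scored as early apoptotic and annexin V/PI double-stained cells as late apoptotic. Values are means of three independent experiments.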

SK-LU-1 [18] = assay: Induction of apoptosis in human SK-LU-1 cells assessed as late apoptotic cells at 2 times IC50 concentration after 48 hrs using annexin V-propidium iodide staining by flow cytometry; type: functional, cell-based; outline: as §4
SK-LU-1 [19] = assay: Induction of apoptosis in human SK-LU-1 cells assessed as appearance of phosphatidylserine residues at 2 times IC50 concentration after 48 hrs by flow cytometry; type: functional; outline: as §4

Row | SMILES | inhibition of growth at 50 µM (U-251 [1]) [%] | inhibition of growth at 50 µM (PC-3) [%] | inhibition of growth at 50 µM (K562 [2]) [%] | inhibition of growth at 50 µM (HCT-15 [3]) [%] | inhibition of growth at 50 µM (MCF7 [4]) [%] | inhibition of growth at 50 µM (SK-LU-1 [5]) [%] | IC50 (U-251 [6]) [µM] | IC50 (K562 [7]) [µM] | IC50 (HCT-15 [8]) [µM] | IC50 (MCF7 [9]) [µM] | IC50 (SK-LU-1 [10]) [µM] | Activity (MCF7 [11]) [%] | Activity (MCF7 [12]) [%] | Activity (MCF7 [13]) [%] | Activity (SK-LU-1 [14]) [%] | Activity (SK-LU-1 [15]) [%] | Activity (SK-LU-1 [16]) [%] | Activity (SK-LU-1 [19]) [%] | other results
1 | O=C(c1ccc(C(F)(F)F)c(F)c1)c1ccc2nc(NC(=O)C(F)(F)F)cn2c1 | 38.4 | 32.6 | 50.1 | 59.2 | 56.5 | 48.3 | 84.2 | 83.2 | 57.1 | 50.8 | 57.1 | – | – | – | – | – | – | – | –
2 | O=C(c1ccc2nc(NC(=O)C(F)(F)F)cn2c1)c1cc(C(F)(F)F)ccc1F | 59.3 | 61.5 | 88 | 91.7 | 65.1 | 70.5 | – | – | – | – | – | – | – | – | – | – | – | – | –
3 | Cn1cc(C(=O)c2ccc3nc(NC(=O)C(F)(F)F)cn3c2)c2ccccc21 | 92.7 | 63.7 | 95.5 | 78 | 80.4 | 69.2 | 27.8 | 54.6 | 65.1 | 44.3 | 24.8 | 70.6 | 6.3 | 20.2 | 32.9 | 14.7 | 47.5 | 24.1 | Activity (SK-LU-1 [17]): Active; Activity (SK-LU-1 [18]): Active
4 | Cn1ccnc1C(=O)c1ccc2nc(NC(=O)C(F)(F)F)cn2c1 | 11.9 | 6.1 | 45.3 | – | 30.8 | 29.2 | – | – | – | – | – | – | – | – | – | – | – | – | growth inhibition (GI) (HCT-15 [3]): inactive
5 | Cc1ccc(C(=O)c2ccc3nc(NC(=O)C(F)(F)F)cn3c2)cc1F | 37.9 | 30.7 | 52.2 | 65.5 | 57.3 | 81.5 | – | – | – | – | – | 63.5 | 14.5 | 18.1 | 22.6 | 16.2 | 60.6 | 39.5 | –
